The source made the active and inactive calls. No cut-off for these calls is given here.
How the values were obtained:
HeLa S3 [1] = assay: Induction of mitotic arrest in human HeLaS3 cells assessed as abnormal multipolar spindles at 1 uM after 6 hrs by immunofluorescence staining; type: functional, cell-based
Procedure, shortened: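 HeLa S3 at 3 × 10^4 cells/mL grown on coverslips, treated 6 h, fixed in -20 °C MeOH for 5 min. Anti-α-tubulin DM1A (1:250) in PBS with 0.5% BSA for 1 h at 37 °C, then Alexa488 anti-mouse IgG (1:2000) for 1 h. DAPI 0.1 µg/mL for chromosomes; spindles examined by fluorescence microscopy. DMSO control.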

[2] = Cytotoxicity against human HeLaS3 cells after 48 hrs by WST8 assay; type: functional, cell-based; details: HeLa S3, 48 h
Procedure, shortened: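 HeLa S3 seeded at 3 × 10^3 cells/well, left overnight, then given a range of compound concentrations for 48 h. WST-8 added for 2 h and absorbance read at 450 nm. Viability (% control) = (sample − blank)/(0 µM well − blank) × 100. Cells in DMEM + 10% FCS, 37 °C, 5% CO2.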

[3] = Cell cycle arrest in human HeLaS3 cells assessed as accumulation at G2/M phase at 1 uM after 24 hrs by flow cytometric analysis; type: functional, cell-based; details: HeLa S3
Procedure, shortened: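 HeLa S3 cells at 3 × 10^4 cells/mL exposed to compound for 24 h, harvested, fixed in 70% EtOH at -20 °C, stained with propidium iodide; DNA content read by flow cytometry. DMSO-treated cells as control. Cells kept in DMEM with 10% FCS at 37 °C, 5% CO2.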

HeLa S3 [4] = assay: Ratio of glaziovianin A IC50 to compound IC50 for human HeLaS3 cells; type: functional

SMILES | Activity (HeLa S3 [1]) | IC50 [2] [µM] | Activity [3] | Ratio IC50 (HeLa S3 [4])
COc1cc2occ(-c3cc(OC)c4c(c3OC)OCO4)c(=O)c2cc1OC [GLAZIOVIANIN A] | Active | 0.59 | Active | 
COc1cc2c(=O)c(-c3cc(OC)c4c(c3OC)OCO4)coc2cc1OC1O[C@H](COC(C)=O)[C@@H](OC(C)=O)[C@H](OC(C)=O)[C@H]1OC(C)=O (mixture of isomers) |  | > 100 |  | 
COc1cc2c(=O)c(-c3cc(OC)c4c(c3OC)OCO4)coc2cc1OC1O[C@H](CO)[C@@H](O)[C@H](O)[C@H]1O (mixture of isomers) |  | > 100 |  | 
C#CCOc1cc2occ(-c3cc(OC)c4c(c3OC)OCO4)c(=O)c2cc1OC | Active | 0.17 | Active | 3.5
COc1cc2c(=O)c(-c3cc(OC)c4c(c3OC)OCO4)coc2cc1OC1CCCCO1 (stereo not drawn) |  | > 100 |  | 
COc1cc2occ(-c3cc(OC)c4c(c3OC)OC(C)(C)O4)c(=O)c2cc1OC |  | > 100 |  | 
C=CCOc1cc2occ(-c3cc(OC)c4c(c3OC)OCO4)c(=O)c2cc1OC | Active | 0.46 | Active | 1.3
COc1cc2occ(-c3ccc4c(c3)OCO4)c(=O)c2cc1OC |  |  |  | 0.01
COc1cc2c(=O)c(-c3cc(OC)c4c(c3OC)OCO4)coc2cc1OC/C=C/CCC(=O)NCCCCCCNC(=O)CCCC[C@@H]1SC[C@@H]2NC(=O)N[C@@H]21 |  | 15.5 |  | 0.038
COc1cc2c(=O)c(-c3cc(OC)c4c(c3OC)OCO4)coc2cc1OC/C=C/CCC(=O)NCCCCCCNC(=O)CCCC1=C2C(C)=CC(C)=[N+]2[B-](F)(F)n2c(C)cc(C)c21 |  | 17.4 |  | 0.034
COc1cc2occ(-c3c(Br)c(OC)c4c(c3OC)OCO4)c(=O)c2cc1OC |  | 67.8 |  | 0.009
COc1cc(-c2coc3cc(OC)c(OC)c(OC)c3c2=O)c(OC)c2c1OCO2 |  | > 100 |  | 
COc1cc2c(=O)c(-c3cc(OC)c4c(c3OC)OCO4)coc2cc1OCCCCCC(=O)NCCCCCCNC(=O)CCCC[C@@H]1SC[C@@H]2NC(=O)N[C@@H]21 |  | 15.2 |  | 0.039
COc1cc2occ(-c3cc(OC)c(OC)c(OC)c3OC)c(=O)c2cc1OC |  | 22 |  | 0.027
COc1cc2c(=O)c(-c3cc(OC)c4c(c3OC)OCO4)coc2cc1OCc1ccccc1 | Active | 0.19 | Active | 3.1
COc1cc2c(=O)c(-c3cc(OC)c4c(c3OC)OCO4)coc2cc1O |  | > 100 |  | 
COc1cc2c(=O)c(-c3cc(OC)c4c(c3OC)OCO4)coc2cc1OCC(O)CO (stereo not drawn) |  | > 100 |  | 

Source: ChEMBL document CHEMBL2146449, “Design, synthesis, and biological evaluation of the analogues of glaziovianin A, a potent antitumor isoflavone” (Bioorg Med Chem, 2012)
